Laboratory results from ChEMBL document CHEMBL1212890, “Synthesis and biological evaluation of tetracyclic fluoroquinolones as antibacterial and anticancer agents” (Bioorg Med Chem, 2010).
≈ marks a conversion by molar mass, not a printed value. Calls of active or inactive are those of the source. The calls are words filed in the database; no cut-off is given here.

How the values were obtained:
[1] = system: Staphylococcus epidermidis; assay: Antimicrobial activity against Staphylococcus epidermidis ATCC 12228 after 24 hrs by broth microdilution method; type: functional; conditions: ATCC 12228, 24 h
Method in brief: (§1)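 Broth dilution method. H. influenzae grown in Haemophilus Test Medium, other bacteria in Mueller Hinton Broth. Compounds dissolved in DMSO and diluted in growth medium. Incubated 24 h at 37 °C. MIC is the lowest concentration inhibiting reproduction of the organism. Drug-free tubes served as growth controls, organism-free tubes as purity controls, and solvent-only tubes as controls.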

Escherichia coli [2] = assay: Antimicrobial activity against quinolone and penicillin-resistant Escherichia coli after 24 hrs by broth microdilution method; type: functional
Method in brief: (§2)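 Broth dilution in Mueller Hinton Broth; compounds dissolved in DMSO and diluted in growth medium. […] Drug-free tubes served as growth controls and organism-free tubes as purity controls, with solvent-only controls included. Ciprofloxacin, levofloxacin, moxifloxacin and gemifloxacin were the reference drugs.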

Bacillus subtilis = assay: Antimicrobial activity against Bacillus subtilis ATCC 6633 after 24 hrs by broth microdilution method; type: functional; conditions: ATCC 6633, 24 h; method in brief: as §1
Pseudomonas aeruginosa [3] = assay: Antimicrobial activity against quinolone and penicillin-resistant Pseudomonas aeruginosa after 24 hrs by broth microdilution method; type: functional; method in brief: as §2
Acinetobacter baumannii [4] = assay: Antimicrobial activity against Acinetobacter baumannii ATCC 19606 after 24 hrs by broth microdilution method; type: functional; conditions: ATCC 19606, 24 h; method in brief: as §1
Staphylococcus aureus [5] = assay: Antimicrobial activity against quinolone and penicillin-resistant Staphylococcus aureus SAR4790 after 24 hrs by broth microdilution method; type: functional; conditions: SAR4790, 24 h; method in brief: as §2
MCF7 [6] = assay: Induction of cell death in human MCF7 cells at 5 uM after 48 hrs using Hoechst 33342/PI staining by microscopy; type: functional, cell-based
Method in brief: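 MCF-7 cells exposed to compound for 48 h, then stained with Hoechst 33342/PI. Cell death quantified by fluorescence microscopy as percent values. Means of three separate experiments.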

Pseudomonas aeruginosa [7] = assay: Antimicrobial activity against Pseudomonas aeruginosa ATCC 9027 after 24 hrs by broth microdilution method; type: functional; conditions: ATCC 9027, 24 h; method in brief: as §1
MCF7 [8] = assay: Cytotoxicity against human MCF7 cells after 72 hrs by MTT assay; type: functional, cell-based; conditions: MCF7, 72 h
Method in brief: (§3)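 Cells kept in medium with 2 mM glutamine and 10% FBS at 37 °C, 5% CO2. Compounds dissolved in DMSO just before addition (final ≤0.1% v/v; same solvent in controls). After 72 h exposure, viability read by MTT. Triplicates, ≥3 independent experiments. Dose–response fitted with single or double Hill functions; IC50 extrapolated from curves.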

[9] = Cytotoxicity against human HDF after 72 hrs by MTT assay; type: cell-based; method in brief: as §3
A549 = assay: Cytotoxicity against human A549 cells after 72 hrs by MTT assay; type: functional, cell-based; conditions: A549, 72 h; method in brief: as §3
MCF7 [10] = assay: Induction of apoptosis in human MCF7 cells assessed as caspase-7 activation at 5 uM after 24 hrs by Western blotting
[11] = Inhibition of Escherichia coli DNA topoisomerase-4-mediated decatenation of kinetoplast DNA by electrophoresis
MCF7 [12] = assay: Induction of apoptosis in human MCF7 cells assessed as p53 accumulation after 24 hrs by Western blotting
[13] = Inhibition of Escherichia coli DNA gyrase-mediated supercoiling of pBR322 using bromothymol blue by electrophoresis
Method in brief: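 E. coli gyrase supercoiling of relaxed pBR322 in 35 mM Tris–HCl pH 7.5, 24 mM KCl, 4 mM MgCl2, 2 mM DTT, 1.8 mM spermidine, 1 mM ATP, 6.5% glycerol, 0.1 mg/mL albumin. Incubated 30 min at 37 °C, stopped with chloroform/isoamyl alcohol, run on 1% agarose and gel-quantitated. IC50 is the concentration halving supercoiling versus drug-free control. ≥3 independent experiments.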

Staphylococcus aureus [14] = assay: Antimicrobial activity against quinolone and penicillin-resistant Staphylococcus aureus SAR72 after 24 hrs by broth microdilution method; type: functional; conditions: SAR72, 24 h; method in brief: as §2
Staphylococcus aureus [15] = assay: Antimicrobial activity against Staphylococcus aureus ATCC 6538 after 24 hrs by broth microdilution method; type: functional; conditions: ATCC 6538, 24 h; method in brief: as §1
Haemophilus influenzae = assay: Antimicrobial activity against Haemophilus influenzae ATCC 19418 after 24 hrs by broth microdilution method; type: functional; conditions: ATCC 19418, 24 h; method in brief: as §1
Escherichia coli [16] = assay: Antimicrobial activity against Escherichia coli ATCC 8739 after 24 hrs by broth microdilution method; type: functional; conditions: ATCC 8739, 24 h; method in brief: as §1
Acinetobacter baumannii [17] = assay: Antimicrobial activity against quinolone and penicillin-resistant Acinetobacter baumannii after 24 hrs by broth microdilution method; type: functional; method in brief: as §2
[18] = system: Staphylococcus epidermidis; assay: Antimicrobial activity against quinolone and penicillin-resistant Staphylococcus epidermidis SER after 24 hrs by broth microdilution method; type: functional; method in brief: as §2

Row | SMILES | MIC [1] [µg/mL] | MIC (Escherichia coli [2]) [µg/mL] | MIC (Bacillus subtilis) [µg/mL] | MIC (Pseudomonas aeruginosa [3]) | MIC (Acinetobacter baumannii [4]) [µg/mL] | MIC (Staphylococcus aureus [5]) [µg/mL] | MIC (Pseudomonas aeruginosa [7]) [µg/mL] | IC50 (MCF7 [8]) [µM] | IC50 [9] [µM] | IC50 (A549) [µM] | IC50 [11] [µg/mL] | IC50 [13] [µg/mL] | MIC (Staphylococcus aureus [14]) [µg/mL] | MIC (Staphylococcus aureus [15]) [µg/mL] | MIC (Haemophilus influenzae) [µg/mL] | MIC (Escherichia coli [16]) [µg/mL] | MIC (Acinetobacter baumannii [17]) [µg/mL] | MIC [18] [µg/mL] | also measured
1 | O=C(O)c1cn(C2CC2)c2c(cc(F)c3c4ccc(F)cc4[nH]c32)c1=O | 0.07 (≈ 0.198 µM) | > 100 | 0.003 (≈ 0.00847 µM) | inactive | 12 (≈ 33.9 µM) | > 100 | > 100 | 0.8 | > 10 | 3.5 | 28 (≈ 79 µM) | 1.8 (≈ 5.08 µM) | 1.5 (≈ 4.23 µM) | 0.07 (≈ 0.198 µM) | 0.15 (≈ 0.423 µM) | 25 (≈ 70.6 µM) | > 100 | 3 (≈ 8.47 µM) | Activity (MCF7 [6]): Active; Activity (MCF7 [10]): Active; Activity (MCF7 [12]): Active
2 | Cc1c2ccncc2c(C)c2c1[nH]c1ccccc12 [ELLIPTECINE] | – | – | – | – | – | – | – | 1.6 | > 10 | 3.4 | – | – | – | – | – | – | – | – | –
3 | C[C@H]1COc2c(N3CCN(C)CC3)c(F)cc3c(=O)c(C(=O)O)cn1c23.C[C@H]1COc2c(N3CCN(C)CC3)c(F)cc3c(=O)c(C(=O)O)cn1c23.O [LEVOFLOXACIN] | 0.15 | 25 | 0.03 | 50 µg/mL | 0.15 | 100 | 0.3 | – | – | – | – | – | 25 | 0.07 | 0.15 | – | > 100 | > 100 | –
4 | COc1c(N2C[C@@H]3CCCN[C@@H]3C2)c(F)cc2c(=O)c(C(=O)O)cn(C3CC3)c12 [MOXIFLOXACIN] | 0.07 (≈ 0.174 µM) | – | 0.015 (≈ 0.0374 µM) | > 100 µg/mL | 0.15 (≈ 0.374 µM) | 50 (≈ 125 µM) | 0.7 (≈ 1.74 µM) | – | – | – | 5 (≈ 12.5 µM) | 0.85 (≈ 2.12 µM) | 12 (≈ 29.9 µM) | 0.03 (≈ 0.0747 µM) | 0.03 (≈ 0.0747 µM) | 0.03 (≈ 0.0747 µM) | 50 (≈ 125 µM) | 50 (≈ 125 µM) | –
5 | CO/N=C1\CN(c2nc3c(cc2F)c(=O)c(C(=O)O)cn3C2CC2)CC1CN (stereo not given) [GEMIFLOXACIN] | 0.015 (≈ 0.0385 µM) | 50 (≈ 128 µM) | 0.007 (≈ 0.018 µM) | > 100 µg/mL | 0.3 (≈ 0.77 µM) | 50 (≈ 128 µM) | 0.07 (≈ 0.18 µM) | – | – | – | – | – | 6 (≈ 15.4 µM) | 0.015 (≈ 0.0385 µM) | 0.015 (≈ 0.0385 µM) | 0.015 (≈ 0.0385 µM) | 100 (≈ 257 µM) | 50 (≈ 128 µM) | –
6 | O=C(O)c1cn(C2CC2)c2cc(N3CCNCC3)c(F)cc2c1=O [CIPROFLOXACIN] | 0.07 (≈ 0.211 µM) | – | 0.03 (≈ 0.0905 µM) | – | 0.7 (≈ 2.11 µM) | > 100 | 0.07 (≈ 0.211 µM) | – | – | – | 4.6 (≈ 13.9 µM) | 0.34 (≈ 1.03 µM) | 100 (≈ 302 µM) | 0.3 (≈ 0.905 µM) | 0.15 (≈ 0.453 µM) | – | > 100 | 100 (≈ 302 µM) | –
